Measurements from article PMC3150610 (Journal of medicinal chemistry, 2011).
Blank lines part the entries; values can stand above or below the compound they belong to.

Assays:
human thrombin = human thrombin (Homo sapiens, UniProt P00734); experiment: Michaelis-Menten kinetics of Spectrozyme TH hydrolysis by thrombin; type: biochemical; settings: for VMAX of Spectrozyme TH hydrolysis: pH 7.4
In short: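 Human α-thrombin (5–10 nM) with Spectrozyme TH at 10 to 600 μM, at fixed test compound levels of 0–30 μM. Run in 20 mM Tris-HCl, pH 7.4, at 37 °C. Initial rate taken from the linear rise in A405 while under 10% of substrate was consumed. Data fitted to the Michaelis-Menten equation for KM and VMAX.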

citrated human plasma [1] = experiment: Prothrombin time; settings: thromboplastin initiator
In short: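 Test compound brought up in citrated human plasma and held 30 s at 37 °C. Pre-warmed thromboplastin (reconstituted per manufacturer, 37 °C) then added and clotting time read on a fibrometer in a one-stage assay. Deionized water served as the no-anticoagulant control. Run in duplicate. Quadratic trendline fit gave the concentration doubling PT.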

Human α-thrombin = Human α-thrombin (Homo sapiens, UniProt P00734); type: biochemical; settings: for fold change in IC50 (weaker) relative to 12a: comparator 12a; for fold weaker thrombin inhibition of di-sulfated dimers: comparator not given
citrated human plasma [2] = experiment: Activated partial thromboplastin time; settings: ellagic acid initiator
In short: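 Test compound in citrated human plasma with pre-warmed APTT reagent (0.2% ellagic acid), incubated 4 min. Clotting started with 25 mM CaCl2 at 37 °C and time to clot read on a fibrometer. One-stage recalcification format, each assay in duplicate. Clotting time versus concentration fitted to a quadratic trendline to get the concentration that doubles APTT.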

SMILES: COC(=O)c1c(C)oc2cc(OC)c(OCc3oc4cc(OC)c(OS(=O)(=O)[O-])cc4c3C(=O)OC)cc12.[Na+] [12b]
concentration required to double PT (2×PT) (citrated human plasma [1]): 850 to 2100 µM

SMILES: CCOC(=O)c1c(C)oc2cc(OCC)c(OCc3oc4cc(OCC)c(OS(=O)(=O)[O-])cc4c3C(=O)OCC)cc12.[Na+] [12e]
concentration required to double APTT (2×APTT) (citrated human plasma [2]): 355 to 1250 µM

SMILES: CCOC(=O)c1c(COc2cc3c(C(=O)OCC)c(CN4CCOCC4)oc3cc2OC)oc2cc(OC)c(OS(=O)(=O)[O-])cc12.[Na+] [compound 13]
fold change in IC50 (weaker) relative to 12a (Human α-thrombin): 2.2 fold

SMILES: COc1cc2oc(C)c(C(=O)N3CCOCC3)c2cc1OCc1oc2cc(OC)c(OS(=O)(=O)[O-])cc2c1C(=O)N1CCOCC1.[Na+] [compound 14]
fold loss of affinity from t-butyl ester dimer (Human α-thrombin; comparator printed as dimer 2c): more than 270 fold

SMILES: COc1cc2oc(C)c(C(=O)O)c2cc1OCc1oc2cc(OC)c(OS(=O)(=O)[O-])cc2c1C(=O)O.[Na+] [compound 15]
fold change in IC50 (weaker) relative to 12a (Human α-thrombin): 6.2 fold

SMILES: CCOC(=O)c1c(C)oc2cc(OCc3oc4cc(OC)c(OS(=O)(=O)[O-])cc4c3C(=O)OCC)c(OS(=O)(=O)[O-])cc12.[Na+].[Na+] [compound 17]
fold weaker thrombin inhibition of di-sulfated dimers (Human α-thrombin): 6–17 fold

SMILES: CCOC(=O)c1c(C)oc2cc(OC)c(OCc3oc4cc(OS(=O)(=O)[O-])c(OS(=O)(=O)[O-])cc4c3C(=O)OCC)cc12.[Na+].[Na+] [compound 18]
fold weaker thrombin inhibition of di-sulfated dimers (Human α-thrombin): 6–17 fold

Further lines, with some results ahead:

mechanism of thrombin inhibition (human thrombin; Michaelis-Menten kinetics): non-competitive, allosteric mechanism
VMAX of Spectrozyme TH hydrolysis (human thrombin; in presence of 1.5 μM 12a): 97 ± 13 mAUmin^−1μM^−1
VMAX of Spectrozyme TH hydrolysis (human thrombin; in presence of 3.0 μM 12a): 107 ± 14 mAUmin^−1μM^−1
VMAX of Spectrozyme TH hydrolysis (human thrombin; in presence of 10.5 μM 12a): 73 ± 13 mAUmin^−1μM^−1
VMAX of Spectrozyme TH hydrolysis (human thrombin; in presence of 30 μM 12a): 66 ± 6 mAUmin^−1μM^−1
decrease in maximal velocity of reaction (human thrombin; upon approximately 50% saturation of the enzyme): ~ 34%
SMILES: CCOC(=O)c1c(C)oc2cc(OC)c(OCc3oc4cc(OC)c(OS(=O)(=O)[O-])cc4c3C(=O)OCC)cc12.[Na+] [12a]

fold improvement of inhibition potency with lipophilicity of 3-ester (Human α-thrombin; across 12a, 12b, 12c): 8.2 fold
SMILES: COc1cc2oc(C)c(C(=O)OC(C)(C)C)c2cc1OCc1oc2cc(OC)c(OS(=O)(=O)[O-])cc2c1C(=O)OC(C)(C)C.[Na+] [12c]
concentration required to double APTT (2×APTT) (citrated human plasma [2]): 355 to 1250 µM

fold change in IC50 (weaker) relative to 12a (Human α-thrombin): 6.2 fold
SMILES: COCCOC(=O)c1c(C)oc2cc(OC)c(OCc3oc4cc(OC)c(OS(=O)(=O)[O-])cc4c3C(=O)OCCOC)cc12.[Na+] [12d]

fold increase in potency, ethyl to isopropyl at 6-position (Human α-thrombin; 12f versus 12e): ~4 fold
SMILES: CCOC(=O)c1c(C)oc2cc(OC(C)C)c(OCc3oc4cc(OC(C)C)c(OS(=O)(=O)[O-])cc4c3C(=O)OCC)cc12.[Na+] [12f]
